Data set [1] is described as follows: Selectivity ratio of IC50 for polyamine transport-deficient CHO-MG cells to IC50 for CHO cells. As to conditions: chinese hamster, polyamine transport-deficient CHO-MG cells and CHO cells; read-out: Ratio IC50. It counts as ADME, cell-based, Cricetulus griseus.
For a further data set, the system named is CHO. Kind of data set: Cytotoxicity against CHO cells assessed as growth inhibition after 48 hrs by MTS assay in presence of aminoguanidine. It counts as cell-based, Cricetulus griseus. As to conditions: for IC50: Cricetulus griseus, CHO; for IC10: chinese hamster, cho. The gist of the method:
(§1)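 CHO and transport-deficient CHO-MG* cells (CHO-MG* medium with 2 μg/mL L-proline) plated at 10 000 cells/mL and pretreated 24 h with 1 mM aminoguanidine. Compound in PBS added after overnight incubation, then 48 h at 37 °C, 5% CO2. Growth read by MTS formazan absorbance at 490 nm against untreated control.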

Data set [2] can be described thus: Inhibition of polyamine transport system-mediated [3H]-spermidine uptake in DFMO-treated human L3.6PL cells after 48 hrs in presence of spermidine and aminoguanidine.
Data set [3] is described as follows: Cytotoxicity against human L3.6PL cells assessed as growth inhibition after 48 hrs by MTS assay in presence of aminoguanidine. The data set is classed as cell-based. As to conditions: for IC50: Homo sapiens, L3.6pl; for IC10: human, l3.6pl.
A short description of data set [4]: Competitive inhibition of polyamine transport system-mediated [3H]-spermidine uptake in DFMO-treated human L3.6PL cells after 15 mins by Lineweaver-Burk plot analysis in presence of aminoguanidine. The gist of the method:
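3H-spermidine uptake in L3.6pl cells in HBSS (with Ca2+/Mg2+) at 37 °C for 15 min, with 3H-Spd fixed at 1 μM and PTI at 0–3 μM. Cells were lysed in 0.1% SDS, counted by scintillation and normalized to BCA protein.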

The nature of data set [5]: Inhibition of polyamine transport system-mediated [3H]-spermidine uptake in DFMO-treated CHO cells after 48 hrs in presence of spermidine and aminoguanidine. As to conditions: Cricetulus griseus.
In the next data set the test system is CHO-MG. Kind of data set: Cytotoxicity against polyamine transport-deficient CHO-MG cells assessed as growth inhibition after 48 hrs by MTS assay in presence of aminoguanidine. The data set is classed as ADME, cell-based. As to conditions: Cricetulus griseus. An outline of the steps:
as §1

Data set [6] is filed under the species Homo sapiens. Kind of data set: Inhibition of polyamine transport system-mediated [3H]-spermidine uptake in DFMO-treated human L3.6PL cells after 48 hrs in presence of spermine and aminoguanidine.
The species entered for data set [7] is Homo sapiens. Kind of data set: Inhibition of polyamine transport system-mediated [3H]-spermidine uptake in DFMO-treated human L3.6PL cells after 48 hrs in presence of putrescine and aminoguanidine.
Data set [8] in a line: Cytotoxicity against human L3.6PL cells assessed as growth inhibition after 48 hrs by MTS assay. It counts as cell-based.
For data set [9], the species on record is Homo sapiens. Put plainly: Inhibition of polyamine transport system-mediated [3H]-spermidine uptake in DFMO-treated human L3.6PL cells at IC10 after 48 hrs in presence of aminoguanidine.
Data set [10] is described as follows: Cytotoxicity against human L3.6PL cells assessed as cell viability at 0.01 uM after 48 hrs by MTS assay in presence of aminoguanidine relative to control. The data set is classed as cell-based. As to conditions: read-out: Activity. An outline of the steps:
(§2)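 L3.6pl cells plated at 5000 cells/mL and pretreated 24 h with 250 μM aminoguanidine. Exposed to compound for 48 h at 37 °C. Growth read by MTS absorbance at 490 nm relative to untreated control.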

The species named for data set [11] is Homo sapiens. Kind of data set: Inhibition of polyamine transport system in DFMO-treated human L3.6PL cells assessed as increase in spermine level at 7 uM after 48 hrs by HPLC analysis in presence of spermidine and aminoguanidine relative to control. Also noted: scale not given: the % may be the effect or the level left. The gist of the method: (§3)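 L3.6pl cells (450 000 per 6 mL medium with 10% FBS) pretreated 24 h with 250 μM aminoguanidine, then 48 h at 37 °C with DFMO 8 mM, Spd 1 μM, PTI 7 μM, alone or combined. Acid lysates dansylated with 1,7-diaminoheptane as internal standard and polyamines quantified by HPLC as nmol/mg BCA protein. Growth given relative to untreated control.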

The species entered for data set [12] is Homo sapiens. Put plainly: Inhibition of polyamine transport system in DFMO-treated human L3.6PL cells assessed as reduction in intracellular spermidine level at 7 uM after 48 hrs by HPLC analysis in presence of spermidine and aminoguanidine relative to control. The data set is classed as cell-based. The gist of the method:
as §3

For data set [13], the species on record is Homo sapiens. Put plainly: Inhibition of polyamine transport system in DFMO-treated human L3.6PL cells assessed as reduction in intracellular putrescine level at 7 uM after 48 hrs by HPLC analysis in presence of spermidine and aminoguanidine. It counts as cell-based. An outline of the steps: as §3
The species named for data set [14] is Homo sapiens. Kind of data set: Inhibition of polyamine transport system in human L3.6PL cells assessed as reduction in intracellular spermidine level at 7 uM after 48 hrs by HPLC analysis in presence of spermidine and aminoguanidine relative to control. It counts as cell-based. An outline of the steps:
as §3

For data set [15], the species on record is Homo sapiens. Kind of data set: Inhibition of polyamine transport system in human L3.6PL cells assessed as reduction in intracellular spermidine level at 7 uM after 48 hrs by HPLC analysis in presence of aminoguanidine relative to control. The data set is classed as cell-based. The gist of the method: as §3
A short description of data set [16]: Cytotoxicity against DFMO-treated human L3.6PL cells assessed as growth at 7 uM after 48 hrs in presence of spermidine and aminoguanidine relative to control. It counts as functional. As to conditions: read-out: Activity. The gist of the method: as §3
The species entered for data set [17] is Homo sapiens. Kind of data set: Inhibition of polyamine transport system in DFMO-treated human L3.6PL cells assessed as total polyamine level at 7 uM after 48 hrs by HPLC analysis in presence of spermidine and aminoguanidine relative to control. An outline of the steps:
as §3

Data set [18] in a line: Cytotoxicity against human L3.6PL cells assessed as growth at 7 uM after 48 hrs in presence of spermidine and aminoguanidine relative to control. The data set is classed as functional. As to conditions: read-out: Activity. The gist of the method: as §3
The species named for data set [19] is Homo sapiens. Put plainly: Inhibition of polyamine transport system in human L3.6PL cells assessed as total polyamine level at 7 uM after 48 hrs by HPLC analysis in presence of spermidine and aminoguanidine relative to control. The data set is classed as cell-based. An outline of the steps: as §3
Data set [20] can be described thus: Cytotoxicity against human L3.6PL cells assessed as growth at 7 uM after 48 hrs in presence of aminoguanidine relative to control. It counts as functional. As to conditions: read-out: Activity. An outline of the steps:
as §3

Data set [21] is filed under the species Homo sapiens. Kind of data set: Inhibition of polyamine transport system in human L3.6PL cells assessed as total polyamine level at 7 uM after 48 hrs by HPLC analysis in presence of aminoguanidine relative to control. It counts as cell-based. An outline of the steps:
as §3

Data set [22] is described as follows: Cytotoxicity against human L3.6PL cells assessed as cell viability at 0.1 uM after 48 hrs by MTS assay in presence of aminoguanidine relative to control. It counts as cell-based. As to conditions: read-out: Activity. An outline of the steps: as §2
[23] abbreviates: Homo sapiens, L3.6pl, read-out: EC50.

Data on 10 compounds can be found in ChEMBL document CHEMBL3124839, “Polyamine transport inhibitors: design, synthesis, and combination therapies with difluoromethylornithine” (J Med Chem, 2014).

Calls of active or inactive are those of the source. The rule behind the calls is not given here.

With `Cl.NCCCCNCCCCNCc1ccc(CNCCCCNCCCCN)cc1`, the selectivity ratio in data set [1] stood at 727. In the data set on CHO, the IC50 stood at 0.027 µM and the concentration for an effect of 10% (IC10) was found to be 0.001 µM.
As for `Cl.NCCCNCCCCNCCCNC(=O)c1cc(C(=O)NCCCNCCCCNCCCN)cc(C(=O)NCCCNCCCCNCCCN)c1`, in [2], the EC50 entry was “Not Active”. In addition, in data set [3], the concentration for half-maximal inhibition (IC50) came to 47.5 µM and the IC10 was determined as 8 µM.
For `Cl.NCCCCNCCCCNCc1cc(CNCCCCNCCCCN)cc(CNCCCCNCCCCN)c1`, the Ki in data set [4] was 0.036 µM. Also, the EC50 in data set [5] worked out at 0.34 µM; in data set [2] (setting [23]), 0.77 µM. Besides, the half-maximal inhibitory concentration (IC50) is 66.9 µM with CHO-MG, more than 100 µM in the data set on CHO, 188 µM in data set [8] and more than 100 µM in data set [3]. In addition, the IC10 (in the data set on CHO; in [3]) was 10 µM throughout. Also, the inhibition result in the data set filed under Homo sapiens [6] and in the data set filed under Homo sapiens [7] was “Active” throughout.
Consider `Cl.NCCCCNCCCCNCCCCNCc1cccc(CNCCCCNCCCCNCCCCN)c1`, for which the selectivity ratio in data set [1] was 335. Besides, the IC50 in the data set on CHO-MG is 13.4 µM; in the data set with CHO, 0.04 µM; in data set [3], 7.5 µM. Further, the IC10 (in the data set on CHO; in data set [3]) was 0.01 µM throughout. Besides, the inhibition entry in the data set filed under Homo sapiens [9] was “inactive”. Moreover, the viability at 48 h, 0.01 µM in data set [10] was found to be 8%. Also, in data set [2], the EC50 result was “Not Active”.
Take `Cl.NCCCCNCCCCNC(=O)c1cc(C(=O)NCCCCNCCCCN)cc(C(=O)NCCCCNCCCCN)c1`: the Ki in data set [4] stood at 0.398 µM. Besides, the results for the EC50 in [5] and in data set [2] (setting [23]) were 60 µM and 89.8 µM, respectively. Further, the IC50 (in the data set with CHO-MG; with CHO; in data set [3]) was more than 100 µM in each case. The IC10 (with CHO; in [3]) was more than 100 µM in each case.
For the compound `Cl.NCCCCNCCCCNCCCCNC(=O)c1cc(C(=O)NCCCCNCCCCNCCCCN)cc(C(=O)NCCCCNCCCCNCCCCN)c1`, the selectivity ratio in [1] amounted to 4.3. The 50% inhibitory concentration (IC50) in the data set on CHO-MG was determined as 69.1 µM; in the data set with CHO, 16 µM; in data set [3], 9.7 µM. Further, the concentration for an effect of 10% (IC10) (in the data set on CHO; in [3]) was 1 µM in each case. Besides, the inhibition result in the data set listed under Homo sapiens [9] was “inactive”. Besides, in [2], the EC50 result was “Not Active”.
Consider `CNCCCCNCCCCNCc1cc(CNCCCCNCCCCNC)cc(CNCCCCNCCCCNC)c1.Cl`, for which the Ki in data set [4] was 0.055 µM. Also, the half-maximal effective concentration (EC50) is 0.42 µM in data set [5] and 1.4 µM in [2] (setting [23]). Further, the IC50 in the data set with CHO-MG was 122 µM; with CHO, more than 100 µM; in data set [8], 183 µM; in data set [3], more than 100 µM. For the same compound, the IC10 (in the data set with CHO; in data set [3]) was 10 µM throughout. Moreover, the Activity in the data set listed under Homo sapiens [11] worked out at 67%; in the data set listed under Homo sapiens [17], 19.9 nmol/mg; in the data set listed under Homo sapiens [19], 37.4 nmol/mg; in the data set listed under Homo sapiens [21] it was 40.4 nmol/mg. In addition, the results for the inhibition in the data set filed under Homo sapiens [12], in the data set listed under Homo sapiens [14] and in the data set filed under Homo sapiens [15] were 87%, 33% and 27%, respectively. The inhibition entry in the data set filed under Homo sapiens [13] is “Active”. Further, the values for the growth at 7 µM in data set [16], in [18] and in [20] were 70%, 88% and 117%, respectively.
`Cl.NCCCC[C@H](N)C(=O)NCCCNCCCCNCCCN`: the IC10 (with CHO; in data set [3]) was more than 100 µM throughout.
For the compound `Cl.NCCCCNCCCCNCc1cccc(CNCCCCNCCCCN)c1`, the selectivity ratio in data set [1] amounted to 1070. The IC50 is 30 µM with CHO-MG, 0.028 µM in the data set on CHO and 52.2 µM in [3]. Also, the results for the concentration for an effect of 10% (IC10) (in the data set with CHO; in data set [3]) were 0.01 µM and 0.1 µM, respectively. The inhibition result in the data set filed under Homo sapiens [9] is “inactive”. Besides, the viability at 48 h, 0.1 µM in data set [22] is 8%. The EC50 entry in data set [2] was “Not Active”.
In the case of `NCCCCNCCCCNCc1c2ccccc2cc2ccccc12`, the selectivity ratio in data set [1] was found to be 148.
